Key:
[1] = system: P388; test: Compound was tested for the effect on the formation of protein-DNA complex in P388 cells investigated by the K+/SDS method; format: functional, Mus musculus
Summary of the method: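 Formation of topoisomerase–DNA (protein–DNA) complexes was measured in murine leukemia P388 cells by K+/SDS precipitation. Activity was reported as EC200.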

[2] = system: MKN-45; test: Tested for cytotoxic activity against human stomach cancer cells (MKN-45); format: functional, cell-based
Summary of the method: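 The human stomach cancer MKN-45 cell line was used. Cytotoxicity was read out by a colorimetric tetrazolium–formazan assay and by sulforhodamine B dye staining.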

[3] = biological target: DNA topoisomerase II (Homo sapiens, UniProt P11388+Q02880); test: Tested for inhibitory effect on topoisomerase-2 mediated DNA cleavage using super coiled pBR322 plasmid DNA; format: functional
[4] = biological target: Protein kinase C (PKC); test: Inhibitory effect on protein kinase C using histone II-As as substrate; format: protein assay
[5] = biological target: T1, DNA topoisomerase 1 (Homo sapiens, UniProt P11387); test: Inhibitory effect on topoisomerase-1 mediated DNA cleavage using supercoiled pBR322 plasmid DNA; format: functional
T1 sequence (P11387 whole entry): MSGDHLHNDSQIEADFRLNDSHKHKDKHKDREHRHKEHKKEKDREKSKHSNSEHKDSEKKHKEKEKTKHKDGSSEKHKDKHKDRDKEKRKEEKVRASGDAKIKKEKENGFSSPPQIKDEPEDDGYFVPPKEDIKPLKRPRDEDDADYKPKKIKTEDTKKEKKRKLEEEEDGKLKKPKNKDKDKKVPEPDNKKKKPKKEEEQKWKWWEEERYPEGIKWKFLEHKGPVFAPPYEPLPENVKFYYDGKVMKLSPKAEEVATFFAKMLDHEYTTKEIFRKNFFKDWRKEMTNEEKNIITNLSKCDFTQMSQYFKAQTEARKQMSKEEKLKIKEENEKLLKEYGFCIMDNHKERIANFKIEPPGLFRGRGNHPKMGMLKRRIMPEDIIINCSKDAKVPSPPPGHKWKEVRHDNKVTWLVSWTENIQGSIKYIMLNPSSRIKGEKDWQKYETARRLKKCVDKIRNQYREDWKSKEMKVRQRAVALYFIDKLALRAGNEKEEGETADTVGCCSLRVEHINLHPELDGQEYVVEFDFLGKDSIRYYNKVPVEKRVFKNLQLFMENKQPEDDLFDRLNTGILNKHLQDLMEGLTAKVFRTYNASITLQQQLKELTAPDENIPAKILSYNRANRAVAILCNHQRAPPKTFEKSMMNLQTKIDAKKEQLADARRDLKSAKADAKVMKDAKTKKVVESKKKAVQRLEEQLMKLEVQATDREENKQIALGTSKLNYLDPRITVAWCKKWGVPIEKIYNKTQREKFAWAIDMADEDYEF

[6] = system: P388; test: The compound was tested for the cytotoxic activity against murine leukemia cells (P388); format: functional, cell-based; details: Mus musculus
Summary of the method: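 The murine leukemia P388 cell line was used. Cytotoxicity was read out by a colorimetric tetrazolium–formazan assay.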

[7] = system: MKN-45; test: Ratio of compound toxicity to that of anticancer activity against human stomach cancer cells MKN-45 in mice; format: functional
Summary of the method: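 MKN-45 human stomach cancer cells were implanted subcutaneously in a side flank of nude mice. Dosing began once tumors reached 0.2 cm³ or larger and was given intravenously five times per week for 2 weeks. GID75 is the approximate dose giving 75% tumor growth inhibition. LD10 is the approximate 10% lethal dose on the same schedule. Safety margin is LD10/GID75.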

[8] = system: MKN-45; test: Inhibitory activity against human stomach cancer cells MKN-45 in nude mice after intravenous dose
[9] = species on record: Mus sp.; test: Tested for toxicity in mice; format: organism-based; details: in vivo
Summary of the method: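 Nude mice bearing subcutaneous MKN-45 human stomach cancer flank xenografts; dosing intravenous five times/week for 2 weeks, starting once tumors reached 0.2 cm³ or larger. Toxicity expressed as LD₁₀, the approximate dose lethal to 10% of animals on this schedule.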

Row | EC50 [3] | Compound | EC200 [1] | IC50 [2] | IC50 [4] | EC50 [5] | IC50 [6] | Saftey margin [7] | GID75 [8] | LD10 [9]
1 | > 50000 nM | C[C@H]1O[C@@H](n2c3cc(O)ccc3c3c4c(c5c6ccc(O)cc6[nH]c5c32)C(=O)N(NC(CO)CO)C4=O)[C@H](O)[C@@H](O)[C@@H]1O | 6500 nM | 38 nM | 60000 nM | 140 nM | 3 nM |  |  | 
2 | > 50000 nM | O=C1c2c(c3c4ccc(O)cc4n([C@@H]4O[C@H](CO)[C@@H](O[C@H]5O[C@H](CO)[C@@H](O)[C@H](O)[C@H]5O)[C@H](O)[C@H]4O)c3c3[nH]c4cc(O)ccc4c23)C(=O)N1NC(CO)CO | >10000 nM | 73 nM | > 200000 nM | > 3000 nM | 3.5 nM |  |  | 
3 |  | O=C1c2c(c3c4ccc(O)cc4n([C@@H]4OC[C@@H](O)[C@H]4O)c3c3[nH]c4cc(O)ccc4c23)C(=O)N1NC(CO)CO |  | 37 nM | 12000 nM | 40 nM | 2.4 nM |  |  | 
4 |  | O=C1c2c(c3c4ccc(O)cc4n([C@@H]4O[C@H](CO)[C@H](O)[C@H](O)[C@H]4O)c3c3[nH]c4cc(O)ccc4c23)C(=O)N1NC(CO)CO | >10000 nM | 9.3 nM | > 200000 nM | 140 nM | 7.1 nM |  |  | 
5 | > 50000 nM | O=C1c2c(c3c4ccc(O)cc4n([C@@H]4O[C@@H](C(O)CO)[C@@H](O)[C@H]4O)c3c3[nH]c4cc(O)ccc4c23)C(=O)N1NC(CO)CO (some centres undefined) | 1700 nM | 29 nM | > 200000 nM | 20 nM | 14 nM |  |  | 
6 | > 50000 nM | O=C1c2c(c3c4ccc(O)cc4n([C@@H]4O[C@H](CO)[C@@H](O)[C@@H]4O)c3c3[nH]c4cc(O)ccc4c23)C(=O)N1NC(CO)CO | 430 nM | 93 nM | 120000 nM | 32 nM | 5.3 nM |  |  | 
7 |  | O=C1c2c(c3c4ccc(O)cc4n([C@H]4O[C@H](CO)[C@@H](O)[C@@H](O)[C@H]4O)c3c3[nH]c4cc(O)ccc4c23)C(=O)N1NC(CO)CO | 1600 nM | 20 nM | 72000 nM | 26 nM | 18 nM |  |  | 
8 | > 50000 nM | O=C1c2c(c3c4ccc(O)cc4n([C@H]4O[C@H](CO)[C@@H](O)[C@@H]4O)c3c3[nH]c4cc(O)ccc4c23)C(=O)N1NC(CO)CO | 2600 nM | 43 nM | > 200000 nM | 100 nM | 8.5 nM |  |  | 
9 | > 50000 nM | O=C1c2c(c3c4ccc(O)cc4n([C@H]4C[C@H](O)[C@@H](CO)O4)c3c3[nH]c4cc(O)ccc4c23)C(=O)N1NC(CO)CO | 170 nM | 45 nM | 3000 nM | 25 nM | 4.4 nM |  |  | 
10 | > 50000 nM | O=C1c2c(c3c4ccc(O)cc4n([C@H]4O[C@H](CO)[C@H](O)[C@H]4O)c3c3[nH]c4cc(O)ccc4c23)C(=O)N1NC(CO)CO | 400 nM | 68 nM | > 200000 nM | 17 nM | 12 nM |  |  | 
11 | > 50000 nM | O=C1c2c(c3c4ccc(O)cc4n([C@@H]4C[C@@H](O)[C@H](O)[C@@H](CO)O4)c3c3[nH]c4cc(O)ccc4c23)C(=O)N1NC(CO)CO | 1200 nM | 33 nM | 150000 nM | 130 nM | 16 nM |  |  | 
12 | > 50000 nM | O=C1c2c(c3c4ccc(O)cc4n([C@@H]4OC[C@@H](O)[C@H](O)[C@H]4O)c3c3[nH]c4cc(O)ccc4c23)C(=O)N1NC(CO)CO | 300 nM | 50 nM | > 200000 nM | 100 nM | 3.8 nM |  |  | 
13 | > 50000 nM | O=C1c2c(c3c4ccc(O)cc4n([C@H]4C[C@@H](O)[C@H](O)[C@@H](CO)O4)c3c3[nH]c4cc(O)ccc4c23)C(=O)N1NC(CO)CO | 3000 nM | 42 nM | 130000 nM | 240 nM | 5.6 nM |  |  | 

Row | Compound | EC50 [3] | EC200 [1] | IC50 [2] | IC50 [4] | EC50 [5] | IC50 [6] | Saftey margin [7] | GID75 [8] | LD10 [9]
14 | O=C1c2c(c3c4ccc(O)cc4n([C@@H]4O[C@H](CO)[C@@H](O)[C@H](O)[C@H]4O)c3c3[nH]c4cc(O)ccc4c23)C(=O)N1NC(CO)CO [EDOTECARIN] | > 50000 nM | 100 nM | 4.8 nM | 200000 nM | 51 nM | 1.5 nM | >36 | 45 mg m**-2 | > 1600 mg m**-2
15 | O=C1c2c(c3c4ccc(O)cc4n([C@H]4O[C@H](CO)[C@@H](O)[C@H](O)[C@@H]4O)c3c3[nH]c4cc(O)ccc4c23)C(=O)N1NC(CO)CO | > 50000 nM | 930 nM | 23 nM | 50000 nM | 80 nM | 15 nM |  |  | 
16 | O=C1c2c(c3c4ccc(O)cc4n([C@@H]4O[C@H](CO)[C@@H](O)[C@@H](O)[C@H]4O)c3c3[nH]c4cc(O)ccc4c23)C(=O)N1NC(CO)CO | > 50000 nM | 160 nM | 33 nM | 17000 nM | 26 nM | 13 nM | 2.3 | 440 mg m**-2 | 990 mg m**-2
17 | O=C1c2c(c3c4ccc(O)cc4n([C@H]4O[C@H](CO)[C@@H](O)[C@H](O)[C@H]4O)c3c3[nH]c4cc(O)ccc4c23)C(=O)N1NC(CO)CO | > 50000 nM | 450 nM | 8.5 nM | 23000 nM | 300 nM | 19 nM | 1.5 | 110 mg m**-2 | 170 mg m**-2
18 | O=C1c2c(c3c4ccc(O)cc4n([C@H]4O[C@H](CO)[C@@H](O)[C@H]4O)c3c3[nH]c4cc(O)ccc4c23)C(=O)N1NC(CO)CO | > 50000 nM | 450 nM | 130 nM | 21000 nM | 30 nM | 19 nM | 1.9 | 540 mg m**-2 | 1000 mg m**-2
19 | O=C1c2c(c3c4ccc(O)cc4n([C@@H]4O[C@H](CO)[C@H](O)[C@H]4O)c3c3[nH]c4cc(O)ccc4c23)C(=O)N1NC(CO)CO | > 50000 nM | 60 nM | 6 nM | > 200000 nM | 17 nM | 0.96 nM | 1.4 | 300 mg m**-2 | 420 mg m**-2
20 | O=C1c2c(c3c4ccc(O)cc4n([C@@H]4O[C@H](C(O)CO)[C@@H](O)[C@H]4O)c3c3[nH]c4cc(O)ccc4c23)C(=O)N1NC(CO)CO (some centres undefined) | > 50000 nM | 2000 nM | 70 nM | > 200000 nM | 42 nM | 17 nM | 1.4 | 260 mg m**-2 | 370 mg m**-2
21 | O=C1c2c(c3c4ccc(O)cc4n([C@@H]4O[C@H](CO)[C@@H](O)[C@H]4O)c3c3[nH]c4cc(O)ccc4c23)C(=O)N1NC(CO)CO | > 50000 nM | 32 nM | 50 nM | 20000 nM | 8 nM | 1.8 nM | 2 | 290 mg m**-2 | 570 mg m**-2
22 | O=C1c2c(c3c4ccc(O)cc4n([C@@H]4O[C@H](CO)[C@@H](O)[C@H](O)[C@@H]4O)c3c3[nH]c4cc(O)ccc4c23)C(=O)N1NC(CO)CO | > 50000 nM | >10000 nM | 63 nM | 20000 nM | 230 nM | 36 nM |  |  | 

Source: ChEMBL document CHEMBL1133404, “Synthesis and biological activities of NB-506 analogues modified at the glucose group” (Bioorg Med Chem Lett, 2000)
